# Measured values taken from publication PMC3072167 (Bioorganic & medicinal chemistry letters, 2011).
# “Also recorded” adds a separate entry of the source.
# What was measured:
# [1] = biological target: chymotrypsin-like (ChT-L) activities of the 20S proteasome (Homo sapiens, UniProt P28074); assay: Inhibition of chymotrypsin-like; type: biochemical; settings: qualitative statements in text
# [2] = biological target: chymotrypsin-like activity of the proteasome (Homo sapiens, UniProt P28074); assay: Enzyme kinetic study; type: biochemical
# Method in brief: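 The 20S proteasome chymotrypsin-like activity was measured across a range of Suc-Leu-Leu-Val-Tyr-AMC concentrations, with or without 2 μM or 4 μM test compound. Cleaved substrate was read as fluorescence units, and reaction rates were plotted as Lineweaver-Burk plots to derive Km and Vmax. Each point is the average of two independent experiments.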
# [3] = system: HeLa Ub^G76V-GFP cells; assay: Cell based proteasome assay: accumulation of UbG76V-GFP; settings: 7.5 uM for 24 hours; fluorescence microscope
# Method in brief: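 HeLa cells stably expressing UbG76V-GFP, seeded at 10,000 cells per well in growth medium, were cultured with test compound (7.5 uM) for 24 hours. Intracellular UbG76V-GFP accumulation was recorded as green fluorescence by fluorescence microscopy.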
Compound,"Inhibition of the chymotrypsin-like activity of the 20S proteasome, in words [1]",also measured
CCOC(=O)CC[C@@H](C)[C@H]1CC[C@H]2[C@@H]3CC[C@@H]4C[C@H](OC(=O)CCCCCC(=O)O)CC[C@]4(C)[C@H]3CC[C@]12C [Compound 17],loss of inhibitory activity,
"C[C@H]1[C@H](C)CC[C@]2(C(=O)O)CC[C@]3(C)C(=CC[C@@H]4[C@@]5(C)CC[C@H](O)C(C)(C)[C@@H]5CC[C@]43C)[C@H]12 [ursolic acid, reference compound]",only LA inhibited,
C[C@H](CCC(=O)O)[C@H]1CC[C@H]2[C@@H]3CC[C@@H]4C[C@H](OC(=O)CCCCCC(=O)O)CC[C@]4(C)[C@H]3CC[C@]12C [Compound 8],did not inhibit,
CCOC(=O)CC[C@@H](C)[C@H]1CC[C@H]2[C@@H]3CC[C@@H]4C[C@H](O)CC[C@]4(C)[C@H]3CC[C@]12C [Compound 2],loss of inhibitory activity,
C[C@H](CCC(=O)O)[C@H]1CC[C@H]2[C@@H]3CC[C@@H]4C[C@H](OC(=O)CC5(CC(=O)O)CCCC5)CC[C@]4(C)[C@H]3CC[C@]12C [Compound 10],,"Mode of proteasome inhibition ([2]; Lineweaver-Burk plot, 2 μM and 4 μM compound, substrate Suc-Leu-Leu-Val-Tyr-AMC): noncompetitive inhibitor; Effect on Michaelis-Menten constant (Km) of the substrate ([2]; compound at 2 μM and 4 μM): without affecting; Effect on maximum reaction rate (Vmax) of the proteasomal activity ([2]; compound at 2 μM and 4 μM): reduced; Accumulation of Ub^G76V-GFP (green fluorescence) in cells [3]: resulted in accumulation of Ub^G76V-GFP; also recorded: inhibited the proteasome"
"CC1(C)C=C2[C@H]3CC[C@@H]4[C@@]5(C)CCC(=O)C(C)(C)[C@@H]5CC[C@@]4(C)[C@]3(C)CC[C@@]2(C(=O)O)CC1 [moronic acid, reference compound]",only LA inhibited,
COC(=O)CC[C@@H](C)[C@H]1CC[C@H]2[C@@H]3CC[C@@H]4C[C@H](O)CC[C@]4(C)[C@H]3CC[C@]12C [Compound 1],loss of inhibitory activity,
COC(=O)CC[C@@H](C)[C@H]1CC[C@H]2[C@@H]3CC[C@@H]4C[C@H](OC(=O)CCCCCC(=O)O)CC[C@]4(C)[C@H]3CC[C@]12C [Compound 16],loss of inhibitory activity,
COC(=O)CC[C@@H](C)[C@H]1CC[C@H]2[C@@H]3CC[C@@H]4C[C@H](OC(=O)Cc5cccc(CC(=O)O)c5)CC[C@]4(C)[C@H]3CC[C@]12C [Compound 15],lost the inhibitory activity; also recorded: loss of inhibitory activity,
